In general, EC50 refers to the concentration at which the effect is half-maximal.

The text below walks through data of ChEMBL document CHEMBL3396953, “Design, synthesis and biological evaluation of a class of bioisosteric oximes of the novel dual peroxisome proliferator-activated receptor α/γ ligand LT175” (Eur J Med Chem, 2015).

Holding throughout (type): cell-based
Experiment [1] addresses T1, Peroxisome proliferator-activated receptor gamma (Homo sapiens, UniProt P37231).
T1 sequence (P37231 whole entry): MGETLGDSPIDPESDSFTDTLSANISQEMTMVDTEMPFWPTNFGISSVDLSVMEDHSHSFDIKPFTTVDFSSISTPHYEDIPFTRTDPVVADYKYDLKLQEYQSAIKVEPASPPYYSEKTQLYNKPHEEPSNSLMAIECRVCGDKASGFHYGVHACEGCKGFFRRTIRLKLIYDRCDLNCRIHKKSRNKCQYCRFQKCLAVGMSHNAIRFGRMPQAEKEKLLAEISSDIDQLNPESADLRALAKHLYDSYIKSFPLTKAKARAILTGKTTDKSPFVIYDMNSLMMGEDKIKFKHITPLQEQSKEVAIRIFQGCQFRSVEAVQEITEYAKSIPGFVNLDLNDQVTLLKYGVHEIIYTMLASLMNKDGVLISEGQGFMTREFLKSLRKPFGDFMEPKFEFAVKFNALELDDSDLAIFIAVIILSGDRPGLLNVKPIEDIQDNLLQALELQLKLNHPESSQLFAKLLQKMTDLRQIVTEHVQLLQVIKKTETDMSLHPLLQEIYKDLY
Briefly: Agonist activity at GAL4-DNA binding domain fused human PPARgamma ligand binding domain expressed in human HepG2 cells assessed as receptor transactivation incubated for 20 hrs by luciferase reporter gene assay.

In experiment [2] the target is T2, Peroxisome proliferator-activated receptor alpha (Homo sapiens) (UniProt Q07869).
T2 sequence (whole entry): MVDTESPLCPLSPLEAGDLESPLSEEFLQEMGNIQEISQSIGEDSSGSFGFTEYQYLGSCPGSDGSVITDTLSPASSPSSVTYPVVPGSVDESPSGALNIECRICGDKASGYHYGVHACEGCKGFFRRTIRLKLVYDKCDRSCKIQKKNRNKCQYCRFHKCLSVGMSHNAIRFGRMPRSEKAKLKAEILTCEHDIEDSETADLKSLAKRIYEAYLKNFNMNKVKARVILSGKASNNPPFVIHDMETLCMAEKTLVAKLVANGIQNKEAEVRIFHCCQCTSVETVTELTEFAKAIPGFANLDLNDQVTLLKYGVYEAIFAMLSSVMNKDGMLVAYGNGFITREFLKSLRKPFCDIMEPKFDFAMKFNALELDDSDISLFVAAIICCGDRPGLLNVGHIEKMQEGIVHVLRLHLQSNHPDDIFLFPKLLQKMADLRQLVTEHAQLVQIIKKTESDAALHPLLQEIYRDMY
Briefly: Agonist activity at GAL4-DNA binding domain fused human PPARalpha ligand binding domain expressed in human HepG2 cells assessed as receptor transactivation incubated for 20 hrs by luciferase reporter gene assay relative to Wy-14,643. The gist of the method: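 GAL4-PPARα-LBD chimera transiently expressed in HepG2 cells; 10⁵ cells/well seeded in triplicate, calcium-phosphate transfection after 24 h with GAL4-PPARα-LBD plasmid (30 ng), pGAL5TKpGL3 reporter (100 ng) and pCMVβgal (250 ng). Efficacy expressed as percentage of maximum fold induction obtained with reference agonist Wy-14,643. Transfections repeated at least twice.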
For orientation: A reporter such as luciferase makes a cellular process visible.

The target in experiment [3] is T3, Peroxisome proliferator-activated receptor alpha (Homo sapiens, UniProt Q07869).
T3 sequence (Q07869 whole entry): T2 sequence (whole entry)
Put plainly: Agonist activity at GAL4-DNA binding domain fused human PPARalpha ligand binding domain expressed in human HepG2 cells assessed as receptor transactivation incubated for 20 hrs by luciferase reporter gene assay. The gist of the method:
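GAL4-PPARα-LBD chimera transiently expressed in HepG2 cells; 10⁵ cells/well seeded in triplicate, calcium-phosphate transfection after 24 h with GAL4-PPARα-LBD plasmid (30 ng), pGAL5TKpGL3 reporter (100 ng) and pCMVβgal (250 ng). Transfections repeated at least twice.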

The target of experiment [4] is T4, PPAR alpha/gamma (Homo sapiens) (UniProt P37231+Q07869). Put plainly: Agonist activity at PPARalpha/PPARgamma in human […] cells assessed as increase in CD36 gene expression at 25 uM incubated for 1 day by quantitative PCR method relative to untreated control. The gist of the method:
(§1)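 HepaRG cells grown two weeks in William's E medium with 10% FCS, insulin, glutamine and hydrocortisone, then two weeks more with 2% DMSO. Hepatocyte-like cells detached by mild trypsinization and seeded at 2.6 × 10⁴ cells/cm². After 24 h they were starved 16 h without DMSO/FCS, then exposed 24 h to ligand. Total RNA assayed by real-time qPCR; vehicle-treated control set to 1; duplicate samples; two-way ANOVA with Bonferroni.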

Experiment [5] concerns the target T4, PPAR alpha/gamma (Homo sapiens). Put plainly: Agonist activity at PPARalpha/PPARgamma in human […] cells assessed as increase in FABP1 gene expression at 25 uM incubated for 1 day by quantitative PCR method relative to untreated control. In short, it runs like this: as §1
The target is the same in experiment [6]. Briefly: Agonist activity at PPARalpha/PPARgamma in human […] cells assessed as increase in HMGCS2 gene expression at 25 uM incubated for 1 day by quantitative PCR method relative to untreated control. In short, it runs like this: as §1
Experiment [7] shares this target. Put plainly: Agonist activity at PPARalpha/PPARgamma in human […] cells assessed as increase in CPT1A gene expression at 25 uM incubated for 1 day by quantitative PCR method relative to untreated control. The gist of the method:
as §1

Experiment [8] has the same target. Briefly: Agonist activity at PPARalpha/PPARgamma in human […] cells assessed as increase in ANGPTL4 gene expression at 25 uM incubated for 1 day by quantitative PCR method relative to untreated control. In short, it runs like this:
as §1

For experiment [9] the target is unchanged. Briefly: Agonist activity at PPARalpha/PPARgamma in human […] cells assessed as increase in FABP4 gene expression at 25 uM incubated for 1 day by quantitative PCR method relative to untreated control. The gist of the method:
as §1

Structures are written as SMILES. Active and inactive are the calls of the source. The rule behind the calls is not given here.

On to `O=C(O)[C@H](Cc1ccccc1)Oc1ccc(/C=N/O)cc1`, for which the EC50 worked out at 28 µM in experiment [1] (read-out: EC50) and 5.5 µM in experiment [3] (read-out: EC50). Also, the Emax in [2] is 98%.

Regarding `CCCO/N=C/c1ccc(O[C@@H](Cc2ccccc2)C(=O)O)cc1`, the outcome in [4], in experiment [5], in experiment [6] and in [8] was Active. The EC50 in experiment [1] (read-out: EC50) and in experiment [3] (read-out: EC50) was 3.8 µM in each case. In addition, in experiment [2], the Emax amounted to 91%. Besides, the fold change (FC) in experiment [7] worked out at 2; in experiment [9], 50.

`O=C(O)[C@H](Cc1ccccc1)Oc1ccc(-c2ccccc2)cc1`: the Emax in [2] turned out to be 100%.

For the molecule `O=C(O)C(Cc1ccccc1)Oc1ccc(/C=N/O)cc1` (racemic), the EC50 in experiment [1] (read-out: EC50) turned out to be 43 µM; in experiment [3] (read-out: EC50), 7.75 µM. Besides, the Emax in experiment [2] came to 91%.

As for `CO/N=C/c1ccc(OC(Cc2ccccc2)C(=O)O)cc1` (racemic), the EC50 is 12.8 µM in [1] (read-out: EC50) and 7.8 µM in experiment [3] (read-out: EC50). Moreover, the Emax in experiment [2] is 101%.

For `CCCO/N=C/c1ccc(OC(Cc2ccccc2)C(=O)O)cc1` (racemic), the EC50 was determined as 7.9 µM in [1] (read-out: EC50) and 7.3 µM in [3] (read-out: EC50). Besides, the Emax in experiment [2] amounted to 96%.

As to `CCCCO/N=C/c1ccc(OC(Cc2ccccc2)C(=O)O)cc1` (racemic), the figures for the EC50 in experiment [1] (read-out: EC50) and in [3] (read-out: EC50) were 3.65 µM and 3.9 µM, respectively. In addition, in experiment [2], the Emax is 68%.

With `CCCCCCCO/N=C/c1ccc(OC(Cc2ccccc2)C(=O)O)cc1` (racemic), in experiment [3] (hepg2), the EC50 entry is “Not Active”.

Take `CC(C)O/N=C/c1ccc(OC(Cc2ccccc2)C(=O)O)cc1` (racemic): the EC50 in [1] (read-out: EC50) stood at 5.6 µM; in experiment [3] (read-out: EC50), 4.2 µM. For the same molecule, in experiment [2], the Emax amounted to 63%.

Consider `CC(C)CO/N=C/c1ccc(OC(Cc2ccccc2)C(=O)O)cc1` (racemic), for which the results for the EC50 in experiment [1] (read-out: EC50) and in experiment [3] (read-out: EC50) were 4.5 µM and 3.8 µM, respectively. Also, the Emax in [2] is 52%.

Turning to `O=C(O)C(Cc1ccccc1)Oc1ccc(/C=N/OCc2ccccc2)cc1` (racemic), the EC50 in experiment [1] (read-out: EC50) came out at 2.1 µM; in experiment [3] (read-out: EC50), 6.8 µM. The Emax in [2] worked out at 58%.

On to `O=C(O)C(Cc1ccccc1)Oc1ccc(/C=N/OCCc2ccccc2)cc1` (racemic), for which the values for the EC50 in [1] (read-out: EC50) and in experiment [3] (read-out: EC50) were 1.8 µM and 2.2 µM, respectively. Moreover, the Emax in experiment [2] came out at 48%.

Take `O=C(O)C(Cc1ccccc1)Oc1ccc(/C=N/OCCCc2ccccc2)cc1` (racemic): the results for the EC50 in [1] (read-out: EC50) and in [3] (read-out: EC50) were 1.25 µM and 1.4 µM, respectively. The Emax in [2] amounted to 24%.

As to `C/C(=N\O)c1ccc(OC(Cc2ccccc2)C(=O)O)cc1` (racemic), the EC50 in [1] (read-out: EC50) was 9.4 µM; in experiment [3] (read-out: EC50), 5.2 µM. Besides, the Emax in experiment [2] stood at 68%.

Take `O=C(O)C(Cc1ccccc1)Oc1ccc(/C(=N/O)c2ccccc2)cc1` (racemic): the EC50 amounted to 12.4 µM in experiment [1] (read-out: EC50) and 1.2 µM in experiment [3] (read-out: EC50). Besides, in [2], the Emax amounted to 78%.

In the case of `CCCO/N=C(\c1ccccc1)c1ccc(OC(Cc2ccccc2)C(=O)O)cc1` (racemic), the EC50 in [1] (read-out: EC50) was determined as 1 µM; in experiment [3] (read-out: EC50) it was 2.1 µM. Besides, the Emax in [2] was 24%.

With `CCCO/N=C(/c1ccccc1)c1ccc(OC(Cc2ccccc2)C(=O)O)cc1` (racemic), the figures for the EC50 in experiment [1] (read-out: EC50) and in [3] (read-out: EC50) were 0.68 µM and 0.22 µM, respectively. Further, the Emax in experiment [2] is 59%.

On to `Cc1cccc(Nc2cc(Cl)nc(SCC(=O)O)n2)c1C` [PIRINIXIC ACID], for which the EC50 result in [1] (hepg2) is reported as “Not Active”.

Regarding `CN(CCOc1ccc(CC2SC(=O)NC2=O)cc1)c1ccccn1` (stereo unspecified) [ROSIGLITAZONE], the Emax result in experiment [2] is “inactive”. In experiment [3] (hepg2), the EC50 entry is on record as “Not Active”.
